Reference: ChEMBL document CHEMBL4373711, “Development of 3,5-Dinitrophenyl-Containing 1,2,4-Triazoles and Their Trifluoromethyl Analogues as Highly Efficient Antitubercular Agents Inhibiting Decaprenylphosphoryl-β-d-ribofuranose 2'-Oxidase” (J Med Chem, 2019)
Converted amounts (≈) assume the structure as drawn.

Legend:
[1] = system: Mycobacterium tuberculosis; assay: Antimycobacterial activity against multi-drug resistant Mycobacterium tuberculosis Praha 1 after 21 days; assay type: functional; settings: Praha 1, 504 h
Method in brief: (§1)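 M. tuberculosis strains (H37Rv and clinical MDR/XDR isolates) tested by microdilution in Šula's semisynthetic medium. Compounds were dissolved in DMSO and tested at 32 to 0.03 µM in twofold steps. Inoculum was a 1.0 McFarland suspension diluted 10-3. Plates were incubated at 37 °C and read at 14 and 21 days.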

[2] = system: Mycobacterium tuberculosis; assay: Antimycobacterial activity against multi-drug resistant Mycobacterium tuberculosis Praha 4 after 14 days; settings: Praha 4, 336 h
[3] = system: Mycobacterium tuberculosis; assay: Antimycobacterial activity against multi-drug resistant Mycobacterium tuberculosis 7357/1998 after 21 days; assay type: functional; settings: 7357/1998, 504 h; method in brief: as §1
[4] = system: Mycobacterium tuberculosis; assay: Antimycobacterial activity against multi-drug resistant Mycobacterium tuberculosis 9449/2007 after 21 days; assay type: functional; settings: 9449/2007, 504 h; method in brief: as §1
[5] = system: Mycobacterium tuberculosis; assay: Antimycobacterial activity against multi-drug resistant Mycobacterium tuberculosis 9449/2007 after 14 days; assay type: functional; settings: 9449/2007, 336 h; method in brief: as §1
[6] = system: Mycobacterium tuberculosis; assay: Antimycobacterial activity against multi-drug resistant Mycobacterium tuberculosis 7357/1998 after 14 days; assay type: functional; settings: 7357/1998, 336 h; method in brief: as §1
[7] = system: Mycobacterium tuberculosis; assay: Antimycobacterial activity against multi-drug resistant Mycobacterium tuberculosis Praha 4 after 21 days; assay type: functional; settings: Praha 4, 504 h; method in brief: as §1
[8] = system: Mycobacterium tuberculosis; assay: Antimycobacterial activity against multi-drug resistant Mycobacterium tuberculosis 8666/2010 after 21 days; assay type: functional; settings: 8666/2010, 504 h; method in brief: as §1
[9] = system: Mycobacterium tuberculosis; assay: microbe, parasite or virus in culture; settings: 234/2005, 336 h
[10] = system: Mycobacterium tuberculosis; assay: Antimycobacterial activity against multi-drug resistant Mycobacterium tuberculosis 234/2005 after 21 days; assay type: functional; settings: 234/2005, 504 h; method in brief: as §1
[11] = system: Mycobacterium tuberculosis; assay: Antimycobacterial activity against multi-drug resistant Mycobacterium tuberculosis Praha 1 after 14 days; assay type: functional; settings: Praha 1, 336 h; method in brief: as §1
[12] = system: Mycobacterium tuberculosis; assay: Antimycobacterial activity against multi-drug resistant Mycobacterium tuberculosis 8666/2010 after 14 days; assay type: functional; settings: 8666/2010, 336 h; method in brief: as §1

Structure (SMILES) | MIC99 [1] | MIC99 [2] | MIC99 [3] | MIC99 [4] | MIC99 [5] | MIC99 [6] | MIC99 [7] | MIC99 [8] | MIC99 [9] | MIC99 [10] | MIC99 [11] | MIC99 [12]
O=[N+]([O-])c1cc(CSc2nnc(-c3ccccc3)n2Cc2ccccc2)cc([N+](=O)[O-])c1 | 4 µM (≈ 1.79 µg/mL) | 2 µM (≈ 0.895 µg/mL) | 2 µM (≈ 0.895 µg/mL) | 4 µM (≈ 1.79 µg/mL) | 4 µM (≈ 1.79 µg/mL) | 4 µM (≈ 1.79 µg/mL) | 4 µM (≈ 1.79 µg/mL) | 4 µM (≈ 1.79 µg/mL) | 4 µM (≈ 1.79 µg/mL) | 4 µM (≈ 1.79 µg/mL) | 2 µM (≈ 0.895 µg/mL) | 2 µM (≈ 0.895 µg/mL)
CCCCCCn1c(SCc2cc([N+](=O)[O-])cc([N+](=O)[O-])c2)nnc1-c1ccccc1 | 2 µM (≈ 0.883 µg/mL) | 2 µM (≈ 0.883 µg/mL) | 1 µM (≈ 0.442 µg/mL) | 1 µM (≈ 0.442 µg/mL) | 2 µM (≈ 0.883 µg/mL) | 2 µM (≈ 0.883 µg/mL) | 4 µM (≈ 1.77 µg/mL) | 2 µM (≈ 0.883 µg/mL) | 2 µM (≈ 0.883 µg/mL) | 2 µM (≈ 0.883 µg/mL) | 1 µM (≈ 0.442 µg/mL) | 1 µM (≈ 0.442 µg/mL)
O=[N+]([O-])c1cc(-c2nnc(SCc3ccccc3)n2Cc2ccccc2)cc([N+](=O)[O-])c1 | 0.03 µM (≈ 0.0134 µg/mL) | 0.03 µM (≈ 0.0134 µg/mL) | 0.03 µM (≈ 0.0134 µg/mL) | 0.03 µM (≈ 0.0134 µg/mL) | 0.03 µM (≈ 0.0134 µg/mL) | 0.03 µM (≈ 0.0134 µg/mL) | 0.03 µM (≈ 0.0134 µg/mL) | 0.03 µM (≈ 0.0134 µg/mL) | 0.03 µM (≈ 0.0134 µg/mL) | 0.03 µM (≈ 0.0134 µg/mL) | 0.03 µM (≈ 0.0134 µg/mL) | 0.03 µM (≈ 0.0134 µg/mL)
COc1ccc(CSc2nnc(-c3cc([N+](=O)[O-])cc(C(F)(F)F)c3)n2Cc2ccccc2)cc1 | 0.5 µM (≈ 0.25 µg/mL) | 0.5 µM (≈ 0.25 µg/mL) | 0.5 µM (≈ 0.25 µg/mL) | 0.5 µM (≈ 0.25 µg/mL) | 0.5 µM (≈ 0.25 µg/mL) | 0.5 µM (≈ 0.25 µg/mL) | 0.5 µM (≈ 0.25 µg/mL) | 0.5 µM (≈ 0.25 µg/mL) | 1 µM (≈ 0.501 µg/mL) | 2 µM (≈ 1 µg/mL) | 0.5 µM (≈ 0.25 µg/mL) | 0.5 µM (≈ 0.25 µg/mL)
CO[C@H]1/C=C/O[C@@]2(C)Oc3c(C)c(O)c4c(O)c(c(/C=N/N5CCN(C)CC5)c(O)c4c3C2=O)NC(=O)/C(C)=C\C=C\[C@H](C)[C@H](O)[C@@H](C)[C@@H](O)[C@@H](C)[C@H](OC(C)=O)[C@@H]1C [RIFAMPIN] | – | > 8 µM | > 8 µM | > 8 µM | – | – | – | – | > 8 µM | – | > 8 µM | > 8 µM
Cn1c(SCc2ccc(Cl)c(Cl)c2)nnc1-c1cc([N+](=O)[O-])cc([N+](=O)[O-])c1 | 0.06 µM (≈ 0.0264 µg/mL) | 0.06 µM (≈ 0.0264 µg/mL) | 0.06 µM (≈ 0.0264 µg/mL) | 0.06 µM (≈ 0.0264 µg/mL) | 0.06 µM (≈ 0.0264 µg/mL) | 0.06 µM (≈ 0.0264 µg/mL) | 0.06 µM (≈ 0.0264 µg/mL) | 0.06 µM (≈ 0.0264 µg/mL) | 0.06 µM (≈ 0.0264 µg/mL) | 0.06 µM (≈ 0.0264 µg/mL) | 0.06 µM (≈ 0.0264 µg/mL) | 0.06 µM (≈ 0.0264 µg/mL)
CC1COc2c(N3CCN(C)CC3)c(F)cc3c(=O)c(C(=O)O)cn1c23 (stereo not given) [OFLOXACIN] | – | > 16 µM | – | – | – | – | – | – | – | – | – | –
O=[N+]([O-])c1cc(-c2nnc(SCc3ccc(Cl)c(Cl)c3)n2Cc2ccccc2)cc([N+](=O)[O-])c1 | 0.25 µM (≈ 0.129 µg/mL) | 0.125 µM (≈ 0.0645 µg/mL) | 0.25 µM (≈ 0.129 µg/mL) | 0.25 µM (≈ 0.129 µg/mL) | 0.25 µM (≈ 0.129 µg/mL) | 0.25 µM (≈ 0.129 µg/mL) | 0.125 µM (≈ 0.0645 µg/mL) | 0.25 µM (≈ 0.129 µg/mL) | 0.25 µM (≈ 0.129 µg/mL) | 0.25 µM (≈ 0.129 µg/mL) | 0.25 µM (≈ 0.129 µg/mL) | 0.25 µM (≈ 0.129 µg/mL)
CCCSc1nnc(-c2cc([N+](=O)[O-])cc([N+](=O)[O-])c2)n1Cc1ccccc1 | 0.125 µM (≈ 0.0499 µg/mL) | 0.125 µM (≈ 0.0499 µg/mL) | 0.06 µM (≈ 0.024 µg/mL) | 0.06 µM (≈ 0.024 µg/mL) | 0.125 µM (≈ 0.0499 µg/mL) | 0.125 µM (≈ 0.0499 µg/mL) | 0.125 µM (≈ 0.0499 µg/mL) | 0.125 µM (≈ 0.0499 µg/mL) | 0.06 µM (≈ 0.024 µg/mL) | 0.125 µM (≈ 0.0499 µg/mL) | 0.125 µM (≈ 0.0499 µg/mL) | 0.06 µM (≈ 0.024 µg/mL)
Cn1c(SCc2ccccc2)nnc1-c1cc([N+](=O)[O-])cc([N+](=O)[O-])c1 | 0.03 µM (≈ 0.0111 µg/mL) | 0.03 µM (≈ 0.0111 µg/mL) | 0.03 µM (≈ 0.0111 µg/mL) | 0.03 µM (≈ 0.0111 µg/mL) | 0.03 µM (≈ 0.0111 µg/mL) | 0.03 µM (≈ 0.0111 µg/mL) | 0.03 µM (≈ 0.0111 µg/mL) | 0.03 µM (≈ 0.0111 µg/mL) | 0.03 µM (≈ 0.0111 µg/mL) | 0.03 µM (≈ 0.0111 µg/mL) | 0.03 µM (≈ 0.0111 µg/mL) | 0.03 µM (≈ 0.0111 µg/mL)
CCCCCCCCSc1nnc(-c2cc([N+](=O)[O-])cc([N+](=O)[O-])c2)n1Cc1ccccc1 | 0.25 µM (≈ 0.117 µg/mL) | 0.125 µM (≈ 0.0587 µg/mL) | 0.125 µM (≈ 0.0587 µg/mL) | 0.125 µM (≈ 0.0587 µg/mL) | 0.25 µM (≈ 0.117 µg/mL) | 0.25 µM (≈ 0.117 µg/mL) | 0.25 µM (≈ 0.117 µg/mL) | 0.25 µM (≈ 0.117 µg/mL) | 0.125 µM (≈ 0.0587 µg/mL) | 0.25 µM (≈ 0.117 µg/mL) | 0.125 µM (≈ 0.0587 µg/mL) | 0.125 µM (≈ 0.0587 µg/mL)
